Inconclusive results are not listed.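 Rule for the calls, unless noted: active = cell viability at or below a set limit in both duplicate runs, the limit being the all-compound median minus 4 SD (cut at about 23% in these data, passing the limit was not always enough); inconclusive = no clear call, values can overlap the other calls; inactive = the rest.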
Key:
[1] = S. cerevisiae growth inhibition in permissive medium (OD615), pilot counter-assay for S. cerevisiae lifespan shortening project, permissive growth control (AID 705;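 active = growth inhibition above 25% in both replicates, a cutoff set 3 SD above the mean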); details: OD615, 24 h, at 10 µM, stronger effect = higher value
Method in brief: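 Timing: 24 h exposure, 30 °C / Material: Saccharomyces cerevisiae strain carrying genetically modified DeaD replicative-lifespan system / Signal: OD at 615 nm / Compound: 10 µM single dose, 0.25% DMSO / Medium: SC raffinose/galactose permissive medium / Evaluation: reduction in yeast growth (OD615)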

[2] = S. cerevisiae growth inhibition in restrictive medium, OD615, pilot screen, restrictive growth control, yeast lifespan reduction project (AID 706;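 active = growth inhibition above a set limit, 3 SD over mean compound inhibition, in both replicates, cut at about 43% in these data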;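 note: modified DeaD lifespan yeast strain shifted to restrictive glucose medium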); details: OD615, 48 h, at 10 µM, stronger effect = higher value
Method in brief: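 System: Engineered S. cerevisiae DeaD strain | Detection: OD615 | Buffer or medium: CSMM-D glucose medium | Doses: 10 µM compound, 0.25% DMSO | Timing: 4 h pre-growth plus 48 h compound exposure, 30 °C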

[3] = doxorubicin toxicity protection in MRP-1 cells – H69AR cells, CellTiter-Glo, duplicate, MRP-1 activator project, pilot screen (AID 807;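 active = viability increase at or above a cutoff of the median across tested compounds plus 3 SD, cut at about 8.5% in these data, passing the limit was not always enough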;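 note: compound pretreatment 18-22 h then 72 h combined with doxorubicin; 0% = doxorubicin alone and 100% = vehicle without doxorubicin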); details: H69AR viability with doxorubicin, CellTiter-Glo luminescence; at 10 µM; stronger effect = higher value
[4] = viability of HCT116 without oncogenic beta-catenin – human colon tumor cells, pilot screen (AID 823); details: HCT116 beta-catenin knockout viability, CellTiter-Glo, 60 h; at 10 µM; stronger effect = lower value;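 note: 0% = wells killed by 20 µM Hyamine and 100% = untreated DMSO cell wells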
[5] = viability of PTEN-null HCT116 cells – cell-based, HCT116 clonal line, CellTiter-Glo, pilot screen (AID 824;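 active = viability at or below 27.92% in each of two runs, the all-compound median minus 4 SD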;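 note: 0% = 20 µM Hyamine control and 100% = vehicle cell control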); details: HCT116 PTEN-deleted viability, 60 h, at 10 µM, stronger effect = lower value
[6] = RAM pathway blockade in budding yeast – dse1pr::URA3 reporter, 5-FOA selection, pilot screen (AID 869;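 active = inhibition over a set limit, the all-compound mean plus 3 SD, in both replicate runs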;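 note: 0% = DMSO wells with no growth and 100% = 10 µM 1-NA-PP1 with full growth; RAM network block rescues cells from 5-FOA so hits raise OD615 growth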); details: S. cerevisiae dse1pr::URA3 5-FOA growth, OD615, 2 d; at 10 µM; stronger effect = higher value; strain carries analog-sensitive mutant Cbk1 kinase
[7] = RAM signaling pathway blockade in yeast – S. cerevisiae, Pdr1DBD-CYC8 efflux-inhibited sensitized strain, primary screen (AID 1298;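 active = RAM network inhibition above 8.4% in each of two replicates, 3 SD over the compound average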;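 note: 0% = DMSO untreated cells without growth and 100% = 10 µM 1-NA-PP1 full growth; higher means more yeast growth rescued from 5-FOA killing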); details: S. cerevisiae cbk1-as DSE1-URA3 strain, 5-FOA growth OD615, 2 d; at 50 µM; stronger effect = higher value

COc1cccc(C(=O)Nc2nnc(-c3ccc(F)cc3)o2)c1
inactive: growth inhibition [1] -12.2% | growth inhibition [2] -0.875% | viability increase [3] -3.38% | viability [4] 29% | viability [5] 32% | inhibition [6] 0.4% | RAM network inhibition [7] 0.21%

CCOC(=O)c1ccc(NC(=O)CCC(=O)OC)cc1
inactive: growth inhibition [1] 5.7% | growth inhibition [2] -1.83% | viability increase [3] -1.2% | viability [4] 96.8% | viability [5] 98.3% | inhibition [6] 1.98% | RAM network inhibition [7] 3.41%

CC(=O)Nc1cc2c(cc1C(=O)c1ccccc1)OCCO2
inactive: growth inhibition [1] -3.76% | growth inhibition [2] 7.87% | viability increase [3] -0.99% | viability [4] 95.2% | viability [5] 92.9% | inhibition [6] 1.35% | RAM network inhibition [7] 0.89%

NC(=O)c1sc(=S)n(-c2ccc(Br)cc2)c1N
inactive: growth inhibition [1] -6.66% | growth inhibition [2] 0.735% | viability increase [3] -4.05% | viability [4] 97.7% | viability [5] 83.7% | inhibition [6] 1.51% | RAM network inhibition [7] 2.48%

CCOc1ccc(C(=O)Nc2cc(C)c3c(=O)oc4ccccc4c3n2)cc1
inactive: growth inhibition [1] -0.2% | growth inhibition [2] 9.54% | viability increase [3] -7.84% | viability [4] 65% | viability [5] 40.8% | inhibition [6] 1.54% | RAM network inhibition [7] 1.29%

CCOCCCNC(=O)C(c1ccc(C)cc1)N1CCOCC1 (stereo unspecified)
inactive: growth inhibition [1] -11.9% | growth inhibition [2] 2.48% | viability increase [3] -3.18% | viability [4] 93.2% | viability [5] 102% | inhibition [6] 1.84% | RAM network inhibition [7] 1.62%

Cn1c(=O)oc2cc(S(=O)(=O)NCc3ccccn3)ccc21
inactive: growth inhibition [1] -20.9% | growth inhibition [2] -20.2% | viability increase [3] 0.44% | viability [4] 96.5% | viability [5] 101% | inhibition [6] 3.3% | RAM network inhibition [7] 4.32%

COc1ccc(-n2c(SCC(=O)Nc3cc(C)on3)nc3c(c2=O)SCC3)cc1
inactive: growth inhibition [1] -13.1% | growth inhibition [2] -6.83% | viability increase [3] 0.28% | viability [4] 112% | viability [5] 95.5% | inhibition [6] 4.46% | RAM network inhibition [7] 6.81%

CC(C)(C)C1CCc2c(sc(NC(=O)c3cc(C4CC4)on3)c2C#N)C1 (stereo unspecified)
inactive: growth inhibition [1] -2.48% | growth inhibition [2] -5.6% | viability increase [3] -1.27% | viability [4] 96.8% | viability [5] 90.5% | inhibition [6] 3.56% | RAM network inhibition [7] 2.83%

COc1ccc(CCN2CC(C#N)=C3c4cc(OC)c(OC)cc4CCN3C2)cc1OC
inactive: growth inhibition [1] -2.16% | growth inhibition [2] 3.84% | viability increase [3] -4.7% | viability [4] 99.5% | viability [5] 95.4% | inhibition [6] -0.455% | RAM network inhibition [7] -0.37%

CCCCCSc1nc2c(c(=O)[nH]c(=O)n2C)n1CC
inactive: growth inhibition [1] -13.1% | growth inhibition [2] 1.94% | viability increase [3] -3.9% | viability [4] 88% | viability [5] 88% | inhibition [6] 1.18% | RAM network inhibition [7] -1.69%

COc1ccc(N2CCC(CNC(=O)Nc3ccc(C)c(C)c3)C2)cc1 (stereo unspecified)
inactive: growth inhibition [1] -8.33% | growth inhibition [2] -2.14% | viability increase [3] 1.23% | viability [4] 91.2% | viability [5] 74.8% | inhibition [6] 0.77% | RAM network inhibition [7] 2.95%

Cc1cc(C)cc(NC(=O)CSc2nc3c(c(=O)n2C)SC(C)C3)c1 (stereo unspecified)
inactive: growth inhibition [1] -2.6% | growth inhibition [2] 2.95% | viability increase [3] -2.79% | viability [4] 89.3% | viability [5] 92% | inhibition [6] 2.04% | RAM network inhibition [7] 6.37%

CCC(Oc1ccccc1)C(=O)Nc1cc(C)on1 (stereo unspecified)
inactive: growth inhibition [1] -8.55% | growth inhibition [2] -7.2% | viability increase [3] -0.57% | viability [4] 108% | viability [5] 90.2% | inhibition [6] 0.86% | RAM network inhibition [7] 0.2%

CCOC(=O)Cn1c(=NC(=O)CSC(C)=O)sc2ccccc21
inactive: growth inhibition [1] 0% | growth inhibition [2] 8.74% | viability increase [3] -4.54% | viability [4] 105% | viability [5] 106% | inhibition [6] 0.465% | RAM network inhibition [7] 4.02%

COc1ccc(-c2nc(CS(=O)CC(=O)NCc3ccco3)c(C)o2)cc1 (stereo unspecified)
inactive: growth inhibition [1] -8.38% | growth inhibition [2] 17.3% | viability increase [3] -4.45% | viability [4] 92.5% | viability [5] 100% | inhibition [6] 1.88% | RAM network inhibition [7] 0.58%

CCCC(=O)c1c(NC)cc(C)oc1=O
inactive: growth inhibition [1] -7.03% | growth inhibition [2] 4.71% | viability increase [3] -0.53% | viability [4] 97.2% | viability [5] 92.2% | inhibition [6] 0.62% | RAM network inhibition [7] 3.99%

CCOC(=O)CNC(=O)C(NC(=O)C1CCC(C)CC1)C(C)CC (stereo unspecified)
inactive: growth inhibition [1] 0.975% | growth inhibition [2] -17.8% | viability increase [3] -1.73% | viability [4] 98.8% | viability [5] 98% | inhibition [6] 0.95% | RAM network inhibition [7] 0.93%

Cc1cc(N2CCOCC2)cc(C)[n+]1[O-]
inactive: growth inhibition [1] -2.4% | growth inhibition [2] -2.99% | viability increase [3] -1.54% | viability [4] 89.5% | viability [5] 93.2% | inhibition [6] -0.115% | RAM network inhibition [7] 1.76%

COc1ccc(N(C)S(=O)(=O)c2cccc(C(=O)NC3=NCCS3)c2)cc1
inactive: growth inhibition [1] -4.93% | growth inhibition [2] -1.7% | viability increase [3] -1.55% | viability [4] 91.6% | viability [5] 89.8% | inhibition [6] 1.13% | RAM network inhibition [7] 2.28%

COc1ccc(C2/C(=C(/O)c3ccc(F)cc3)C(=O)C(=O)N2CCCN(C)C)cc1 (stereo unspecified)
inactive: growth inhibition [1] -5.9% | growth inhibition [2] -4.55% | viability increase [3] -2.11% | viability [4] 104% | viability [5] 98.1% | inhibition [6] 0.345% | RAM network inhibition [7] 2.49%

O=C(Cn1ncc2c1-c1ccccc1OC2)Nc1ccc(S(=O)(=O)N2CCCCC2)cc1
inactive: growth inhibition [1] 0.515% | growth inhibition [2] -5.21% | viability increase [3] -2.69% | viability [4] 90.7% | viability [5] 84.8% | inhibition [6] 0.655% | RAM network inhibition [7] 4.53%

COc1ccc(CNC(=O)c2onc(C)c2Cl)cc1
inactive: growth inhibition [1] -14.2% | growth inhibition [2] -17.2% | viability increase [3] -1.96% | viability [4] 96% | viability [5] 93.7% | inhibition [6] 2.31% | RAM network inhibition [7] 4.91%

COc1ccccc1N1CCN(C(=O)c2cc3c(=O)n(C)c4ccccc4c3n2C)CC1
inactive: growth inhibition [1] -7.35% | growth inhibition [2] 3.62% | viability increase [3] 2.2% | viability [4] 67.3% | viability [5] 72% | inhibition [6] 0.125% | RAM network inhibition [7] -0.26%

Cn1c(=O)c2c(nc(NC3CCCCC3)n2Cc2ccccc2)n(C)c1=O
inactive: growth inhibition [1] -0.82% | growth inhibition [2] 4.89% | viability increase [3] -3.11% | viability [4] 78.9% | viability [5] 75.5% | inhibition [6] 2.92% | RAM network inhibition [7] 3.48%

Cc1ccccc1Cn1c(CN2CCN(c3ccc(F)cc3)CC2)nc2c1c(=O)n(C)c(=O)n2C
inactive: growth inhibition [1] -12.2% | growth inhibition [2] -17.1% | viability increase [3] -3.7% | viability [4] 94.4% | viability [5] 92.2% | inhibition [6] 2.51% | RAM network inhibition [7] 7.93%

Cc1oc(-c2ccc(Cl)cc2)nc1CN1CCC(C(=O)NCCCN2CCCC2=O)CC1
inactive: growth inhibition [1] -13.4% | growth inhibition [2] -11.7% | viability increase [3] -2.67% | viability [4] 93.1% | viability [5] 89% | inhibition [6] 1.76% | RAM network inhibition [7] 4.34%

COc1ccc(OC)c2c(C)cc(NCCN3CCOCC3)nc12
inactive: growth inhibition [1] -14.7% | growth inhibition [2] -2.92% | viability increase [3] -4.52% | viability [4] 81.5% | viability [5] 84.9% | inhibition [6] 1.78% | RAM network inhibition [7] 2.55%

COc1ccc(-c2cn3c(C)c(C(=O)NC(C)(C)C)sc3n2)cc1
inactive: growth inhibition [1] -8.09% | growth inhibition [2] -9.73% | viability increase [3] -5.94% | viability [4] 81.5% | viability [5] 85.7% | inhibition [6] 0.645% | RAM network inhibition [7] 1.82%

COc1ccc(N2C(=O)C3CCCN3C2c2ccccc2)cc1 (stereo unspecified)
inactive: growth inhibition [1] 4.01% | growth inhibition [2] -9.51% | viability increase [3] -0.65% | viability [4] 102% | viability [5] 101% | inhibition [6] 1.87% | RAM network inhibition [7] -0.32%

CC(C)c1ccc(NC(=O)C(c2ccccc2)N2CCOCC2)cc1 (stereo unspecified)
inactive: growth inhibition [1] -0.695% | growth inhibition [2] 0.125% | viability increase [3] 1.44% | viability [4] 91.3% | viability [5] 83.6% | inhibition [6] 0.515% | RAM network inhibition [7] 0.47%

COc1ccc(C2=NOC(C(=O)N3CCN(c4ccccc4OC)CC3)C2)cc1 (stereo unspecified)
inactive: growth inhibition [1] -7.36% | growth inhibition [2] 0.135% | viability increase [3] 2.8% | viability [4] 99.9% | viability [5] 88.5% | inhibition [6] 2.17% | RAM network inhibition [7] 4.09%

O=C(CCS(=O)(=O)c1cccc2nonc12)NC1CCCCCC1
inactive: growth inhibition [1] -7.86% | growth inhibition [2] -9.46% | viability increase [3] -4.43% | viability [4] 86.7% | viability [5] 84.5% | inhibition [6] 0.855% | RAM network inhibition [7] 0.93%

From PubChem BioAssay
